Reference: ChEMBL document CHEMBL2331151 (Bioorg Med Chem, 2013)
Blank lines part the entries; values can stand above or below the compound they belong to.

Assays:
[1] = AUC (0 to 24 hrs) in Sprague-Dawley rat at 5 mg/kg, po; assay type: ADME, organism-based; design: time < 24 hr, dose 5 mg/kg, route oral; settings: plasma
Summary of the method: (§1)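 Compound given as a suspension by oral gavage to Sprague–Dawley rats as a single dose (5 mg/kg in the single-dose comparison; doses from 0.1–100 mg/kg in the dose-dependence study).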

Liver microsomes = assay: Drug metabolism in rat liver microsomes in presence of S9 fractions; assay type: ADME, Microsome
Summary of the method: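 Compound incubated with the S-9 fraction of rat liver microsomes to measure in vitro clearance. Primary metabolites formed during the incubation were identified.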

[2] = Half life in Sprague-Dawley rat at 5 mg/kg; assay type: ADME, organism-based; design: dose 5 mg/kg; settings: in vivo
[3] = Oral bioavailability in Sprague-Dawley rat at 5 mg/kg; assay type: ADME, organism-based; settings: in vivo
[4] = Cmax in Sprague-Dawley rat at 5 mg/kg, po; assay type: ADME, organism-based; design: dose 5 mg/kg, route oral; settings: in vivo; summary of the method: as §1
[5] = Cmax in Sprague-Dawley rat at 2 mg/kg, po; assay type: ADME, organism-based; design: dose 2 mg/kg, route oral; settings: in vivo; summary of the method: as §1
[6] = Cmax in Sprague-Dawley rat at 30 mg/kg, po; assay type: ADME, organism-based; design: dose 30 mg/kg, route oral; settings: in vivo; summary of the method: as §1
[7] = AUC (0 to 24 hrs) in Sprague-Dawley rat at 1 mg/kg, po; assay type: ADME, organism-based; design: time < 24 hr, dose 1 mg/kg, route oral; settings: plasma; summary of the method: as §1
[8] = Cmax in Sprague-Dawley rat at 1 mg/kg, po; assay type: ADME, organism-based; design: dose 1 mg/kg, route oral; settings: in vivo; summary of the method: as §1
[9] = Cmax in Sprague-Dawley rat at 0.1 mg/kg, po; assay type: ADME, organism-based; design: dose 0.1 mg/kg, route oral; settings: in vivo; summary of the method: as §1
[10] = Cmax in Sprague-Dawley rat at 100 mg/kg, po; assay type: ADME, organism-based; design: dose 100 mg/kg, route oral; settings: in vivo; summary of the method: as §1
[11] = AUC (0 to 24 hrs) in Sprague-Dawley rat at 30 mg/kg, po; assay type: ADME, organism-based; design: time < 24 hr, dose 30 mg/kg, route oral; settings: plasma; summary of the method: as §1
[12] = AUC (0 to 24 hrs) in Sprague-Dawley rat at 0.3 mg/kg, po; assay type: ADME, organism-based; design: time < 24 hr, dose 0.3 mg/kg, route oral; settings: plasma; summary of the method: as §1
[13] = AUC (0 to 24 hrs) in Sprague-Dawley rat at 0.1 mg/kg, po; assay type: ADME, organism-based; design: time < 24 hr, dose 0.1 mg/kg, route oral; settings: plasma; summary of the method: as §1
[14] = AUC (0 to 24 hrs) in Sprague-Dawley rat at 100 mg/kg, po; assay type: ADME, organism-based; design: time < 24 hr, dose 100 mg/kg, route oral; settings: plasma; summary of the method: as §1
[15] = Cmax in Sprague-Dawley rat at 0.3 mg/kg, po; assay type: ADME, organism-based; design: dose 0.3 mg/kg, route oral; settings: in vivo; summary of the method: as §1
[16] = AUC (0 to 24 hrs) in Sprague-Dawley rat at 2 mg/kg, po; assay type: ADME, organism-based; design: time < 24 hr, dose 2 mg/kg, route oral; settings: plasma; summary of the method: as §1

- AUC(0-t) at 24 h [1]: 4.8 µM·h
SMILES: O=S(=O)(Nc1cc(Cl)c(Oc2cncc(Cl)c2)c(Cl)c1)c1ccc(Cl)cc1Cl

- Drug metabolism (Liver microsomes): Active
- AUC(0-t) at 24 h [1]: 1.6 µM·h
- half-life [2]: 40 min
- bioavailability [3]: 8%
SMILES: CCNC(=O)c1cc(NS(=O)(=O)c2cc(C)c(Cl)cc2Cl)ccc1Oc1cncc(Cl)c1

- AUC(0-t) at 24 h [1]: 105 µM·h
- Cmax [4]: 11 µM
SMILES: O=S(=O)(Nc1ccc(Oc2cnc3ccccc3c2)c(Cl)c1)c1ccc(Cl)cc1Cl

- AUC(0-t) at 24 h [1]: 82 µM·h
- Cmax [4]: 4.8 µM
SMILES: O=S(=O)(Nc1ccc(Oc2cnc3ccccc3c2)c(F)c1)c1ccc(Cl)cc1Cl

- AUC(0-t) at 24 h [1]: 112 µM·h
- Cmax [4]: 8.5 µM
SMILES: O=S(=O)(Nc1cc(Cl)c(Oc2cnc3ccccc3c2)c(Cl)c1)c1ccc(C(F)(F)F)cc1Cl

- AUC(0-t) at 24 h [1]: 3.4 µM·h
- Cmax [4]: 0.92 µM
SMILES: CC(=O)c1cc(NS(=O)(=O)c2ccc(Cl)cc2Cl)ccc1Oc1cnc2ccccc2c1

- AUC(0-t) at 24 h [1]: 31 µM·h
SMILES: N#Cc1cc(NS(=O)(=O)c2ccc(Cl)cc2Cl)ccc1Oc1cncc(Cl)c1

- Cmax [5]: 0.66 µM
- Cmax [6]: 4.3 µM
- AUC(0-t) at 24 h [7]: 5.1 µM·h
- Cmax [8]: 0.39 µM
- AUC(0-t) at 24 h [1]: 30 µM·h
- Cmax [9]: 0.08 µM
- Cmax [4]: 1.1 µM
- Cmax [10]: 6.1 µM
- AUC(0-t) at 24 h [11]: 71 µM·h
- AUC(0-t) at 24 h [12]: 2.6 µM·h
- AUC(0-t) at 24 h [13]: 1.1 µM·h
- AUC(0-t) at 24 h [14]: 100 µM·h
- Cmax [15]: 0.13 µM
- AUC(0-t) at 24 h [16]: 8.3 µM·h
SMILES: O=S(=O)(Nc1cc(Cl)c(Oc2cnc3ccccc3c2)c(Cl)c1)c1ccc(Cl)cc1Cl [INT131]
